Screening data (PubChem)
DNMT1 block: inhibitors of human DNMT1; P26358; AID 588458; 0.83% of 360,000 active; inhibition (reported as % activation of signal), % at 10 µM; DNMT1 molecular beacon, Hinp1I cleavage, fluorescence; in the data active = inhibition above about 50%
LMPTP inh: LMPTP (human) inhibition; P24666; recombinant LMPTP-A, OMFP fluorogenic substrate, fluorescence intensity; inhibition, % at 20 µM; 0.22% of 360,000 active; AID 651560;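 active = compounds that cut the enzyme signal by at least half of the control window in the single-dose screen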;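 note: plate controls were DMSO wells with enzyme plus substrate for no effect and substrate without enzyme for full effect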
Target sequence (P24666 whole entry, looked up): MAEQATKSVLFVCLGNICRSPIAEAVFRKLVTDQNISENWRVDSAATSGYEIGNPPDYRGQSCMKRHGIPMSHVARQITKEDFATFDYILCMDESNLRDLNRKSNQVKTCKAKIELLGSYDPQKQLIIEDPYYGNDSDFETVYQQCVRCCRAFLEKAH
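Buffer or medium: Bis-Tris pH 6.0, DTT, detergent; Assay system: LMPTP-A enzyme; Quantity: 0.625 nM enzyme; Detection: endpoint fluorescence intensity; Times: 50 min dark incubation at room temperature; Controls: substrate-only low control, DMSO enzyme-plus-substrate high control; Doses: single 20 µM dose; Read-out: percent inhibition versus substrate-only and uninhibited controls; Reagent: 400 µM OMFP.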
STEP inh: inhibitors of human striatal-enriched phosphatase STEP; inhibition, % at 20 µM; P54829; recombinant STEP, OMFP fluorogenic substrate, fluorescence; 0.25% of 360,000 active;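 active = inhibition at 20 µM, scaled per plate between control wells, above about 37%, limit read from the data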;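 note: 0% = DMSO with enzyme and substrate and 100% = substrate only without enzyme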
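material = STEP tyrosine phosphatase | reagent = fluorogenic phosphatase substrate OMFP at 25 µM final | doses = single compound dose of 20 µM, 1% DMSO final | schedule = 20 min reaction, room temperature, in the dark | measured by = fluorescence, 480/540 nm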
SUMO1 PPI mod: SUMO1-SIM interaction modulation; AID 602429; 0.33% of 360,000 active; P63165; SUMO1 binding to a labelled peptide, TR-FRET, 1 h; inhibition, % at 20 µM; in the data active = inhibition above about 37%
Target sequence (P63165 whole entry, looked up): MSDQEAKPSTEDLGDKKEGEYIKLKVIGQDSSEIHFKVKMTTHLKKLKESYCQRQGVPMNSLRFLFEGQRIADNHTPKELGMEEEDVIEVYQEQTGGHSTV
Scp-1 inhibitor: blocks human Scp-1 phosphatase activity; inhibition, % at 20 µM; 0.88% of 340,000 active; AID 493091; Recombinant Scp1, phosphopeptide, malachite green phosphate absorbance; Q9GZU7;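 active = inhibition above about 50% at 20 µM, limit read from the data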;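 note: plate controls were DMSO wells with enzyme for no effect and wells lacking enzyme for full effect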
Target sequence (Q9GZU7 76-261 limits assumed): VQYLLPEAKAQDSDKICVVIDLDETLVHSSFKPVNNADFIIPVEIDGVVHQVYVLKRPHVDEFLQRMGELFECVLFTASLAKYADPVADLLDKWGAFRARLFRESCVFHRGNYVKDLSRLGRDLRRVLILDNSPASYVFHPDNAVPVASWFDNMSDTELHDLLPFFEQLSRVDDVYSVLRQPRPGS
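assay system = SCP-1 phosphatase catalytic domain, residues 76-261 | buffer or medium = 50 mM Tris acetate pH 5.5, 0.005% Tween-20, 10 mM MgCl2 | incubation = enzyme reaction 45 min at room temperature, colour 5 min, stabilisation 30 min | signal = Phosphate-binding colour reagent, absorbance read at 630 nm | measure = % inhibition at 20 µM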
NadD block: NadD (S. aureus) enzyme inhibition; purified NadD enzyme, colorimetric absorbance read-out; inhibition, % at 20 µM; 0.78% of 360,000 active; in the data active = inhibition above about 26%
Scp1 confirm: Scp-1 (human) inhibition, single-dose confirmed; recombinant SCP-1 catalytic domain, phosphate release, malachite green absorbance; inhibition, % at 20 µM; AID 540281; shares compounds with Scp-1 inhibitor; 61% of 2,500 active;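 note: plate controls were DMSO with enzyme for no effect and buffer wells lacking enzyme for full effect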
Scp-1 MG ctr: counter-screen for Scp-1 inhibitors: colorimetric interference; Colorimetric interference counterscreen, malachite green absorbance 630 nm; shares compounds with Scp-1 inhibitor; AID 540313; apparent inhibition (interference), % at 20 µM; 2,500 tested, under 10 active;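 note: compounds added after enzyme reaction finished so only phosphate colour detection is probed; plate controls were DMSO wells with completed Scp-1 reaction for no effect and substrate wells lacking enzyme for full effect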
Scp-1 Tm shift: validation of human Scp-1 inhibitors by thermal shift binding. shares compounds with Scp-1 inhibitor. 25% of 1,500 active. Recombinant SCP1, Sypro Orange thermal shift Tm. thermal shift relative to vanadate control, % at 40 µM;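 active = substances whose mean melting-temperature shift, as a percentage of the reference inhibitor's shift, reaches about 5.3%, limit read from the data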;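 note: 0% = Tm of DMSO wells and 100% = Tm with sodium orthovanadate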
Active calls of the source: *. An excerpt weighted towards active compounds, which were near 2.4% of everything screened.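 Rule for the calls, unless noted: active = inhibition of at least 30% at 20 µM; inactive = the rest.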

Results for CC(/C=C/c1ccco1)=N\NC(=O)c1cc(C)[nH]n1 ?
DNMT1 block: -15; LMPTP inh: 0; STEP inh: -2; SUMO1 PPI mod: 4; Scp-1 inhibitor: 52*; NadD block: -1; Scp1 confirm: 24; Scp-1 MG ctr: -8

How did CC1(C)C[C@H]2C3=CCC4[C@@]5(C)CC[C@H](O)[C@](C)(CO)C5CC[C@@]4(C)[C@]3(C)CC[C@@]2(C)[C@H](O)[C@@H]1O (some centres undefined) do in these assays?
DNMT1 block: 22; LMPTP inh: -1; STEP inh: -3; SUMO1 PPI mod: 18; Scp-1 inhibitor: -1; NadD block: -6

What do the screens show for `CC(=O)Nc1ccc(Nc2nc(-c3cc4ccccc4oc3=O)cs2)cc1`?
DNMT1 block: -6; LMPTP inh: 3; STEP inh: 6; SUMO1 PPI mod: -3; Scp-1 inhibitor: -1; NadD block: 9

Results for O=C(O)Cc1ccccc1C(=O)O ?
DNMT1 block: 12; LMPTP inh: -2; STEP inh: -4; SUMO1 PPI mod: 4; Scp-1 inhibitor: -3; NadD block: -1

How did Cc1ccc(S(=O)(=O)NC(C)CCc2ccccc2)cc1 (centres undefined) do in these assays?
DNMT1 block: -3; LMPTP inh: 3; STEP inh: 2; SUMO1 PPI mod: 1; Scp-1 inhibitor: -2; NadD block: -4

What do the screens show for `COc1ccc(NC(=O)CS(=O)CC(=O)N2CCN(C3CCCC3)CC2)cc1` (centres undefined)?
DNMT1 block: 5; LMPTP inh: 1; STEP inh: -8; SUMO1 PPI mod: 1; Scp-1 inhibitor: 2; NadD block: -4

Results for CC1(C)CC(N2CCCC2)=CC(=[N+]2CCCC2)C1 ?
DNMT1 block: -1; LMPTP inh: -1; STEP inh: -2; SUMO1 PPI mod: 2; Scp-1 inhibitor: 100*; NadD block: 11; Scp1 confirm: 92*; Scp-1 MG ctr: -11; Scp-1 Tm shift: -20

What do the screens show for `O=[N+]([O-])c1ccc(Cl)c(-c2ccc(/C=N/n3cnnc3)o2)c1`?
DNMT1 block: 7; LMPTP inh: 4; STEP inh: 10; SUMO1 PPI mod: -19; Scp-1 inhibitor: 62*; NadD block: 1; Scp1 confirm: 52*; Scp-1 MG ctr: -13; Scp-1 Tm shift: 2

How did COC(=O)c1ccc(C)c(NC(=O)CSc2sc3c(O)cc(=O)[nH]c3c2C#N)c1 do in these assays?
DNMT1 block: 27; LMPTP inh: 38; STEP inh: 17; SUMO1 PPI mod: 38; Scp-1 inhibitor: 68*; NadD block: 11; Scp1 confirm: 53*; Scp-1 MG ctr: -21; Scp-1 Tm shift: 12*

What do the screens show for `Cc1ccc(C)c(NC(=O)CSc2sc3c(O)cc(=O)[nH]c3c2C#N)c1`?
DNMT1 block: 15; LMPTP inh: 8; STEP inh: 6; SUMO1 PPI mod: 9; Scp-1 inhibitor: 60*; NadD block: -4; Scp1 confirm: 67*; Scp-1 MG ctr: 1; Scp-1 Tm shift: 11*

Results for O=C(Nc1ccc2c(c1)OCCO2)C1CCCN1S(=O)(=O)c1cccc2cccnc12 (centres undefined) ?
DNMT1 block: -6; LMPTP inh: 0; STEP inh: -2; SUMO1 PPI mod: -1; Scp-1 inhibitor: 57*; NadD block: 3; Scp1 confirm: -16; Scp-1 MG ctr: -15

What do the screens show for `CCc1nnc(NC(=O)C2(C)COC(c3ccccc3)OC2)s1` (centres undefined)?
DNMT1 block: 0; LMPTP inh: -1; STEP inh: 0; SUMO1 PPI mod: 0; Scp-1 inhibitor: 55*; NadD block: -1; Scp1 confirm: -5; Scp-1 MG ctr: -4

How did Cc1cnc(C(=O)OCc2nc3ccsc3c(=O)[nH]2)cn1 do in these assays?
DNMT1 block: 26; LMPTP inh: 2; STEP inh: 3; SUMO1 PPI mod: 20; Scp-1 inhibitor: 65*; NadD block: 4; Scp1 confirm: 64*; Scp-1 MG ctr: -6; Scp-1 Tm shift: 11*

How did CCn1c(CC(=O)Nc2ccc(C)c(Cl)c2)nnc1SCCOc1ccc(OC)cc1 do in these assays?
DNMT1 block: 3; LMPTP inh: 0; STEP inh: 13; SUMO1 PPI mod: 3; Scp-1 inhibitor: 9; NadD block: 2

How did Cc1ccc(-c2nc(NC(=O)CSc3nnc4scc(-c5ccccc5)n34)ns2)cc1 do in these assays?
DNMT1 block: 32; LMPTP inh: 13; STEP inh: 1; SUMO1 PPI mod: -4; Scp-1 inhibitor: 64*; NadD block: 13; Scp1 confirm: 65*; Scp-1 MG ctr: -7; Scp-1 Tm shift: 0

What do the screens show for `Cc1nn(-c2cccc([N+](=O)[O-])c2)c(N)c1-c1ccccc1`?
DNMT1 block: 1; LMPTP inh: -1; STEP inh: 1; SUMO1 PPI mod: -27; Scp-1 inhibitor: -5; NadD block: -1

What do the screens show for `CNc1cc(C(F)(F)F)nc(-c2ccccn2)n1`?
DNMT1 block: 1; LMPTP inh: 0; STEP inh: -1; SUMO1 PPI mod: 4; Scp-1 inhibitor: -2; NadD block: 3

What do the screens show for `Cn1c(=O)c2c(nc(N3CCN(c4ccccn4)CC3)n2Cc2ccccc2Cl)n(C)c1=O`?
DNMT1 block: -4; LMPTP inh: 2; STEP inh: -2; SUMO1 PPI mod: -1; Scp-1 inhibitor: -10; NadD block: 0

What do the screens show for `Nc1c(Cl)cc(-c2csc(NCCc3nc4cc(Cl)c(Cl)cc4n3CCCO)n2)cc1Cl`?
DNMT1 block: -32; LMPTP inh: 2; STEP inh: -3; SUMO1 PPI mod: 0; Scp-1 inhibitor: 9; NadD block: 14

What do the screens show for `N#C/C(=C\c1c(N2CCOCC2)nc2ccccn2c1=O)S(=O)(=O)c1ccccc1`?
DNMT1 block: 4; LMPTP inh: 0; STEP inh: 3; SUMO1 PPI mod: -11; Scp-1 inhibitor: 54*; NadD block: -3; Scp1 confirm: -3; Scp-1 MG ctr: -6

How did Cc1ccc(S(=O)(=O)Nc2ccc(C(=O)Nc3ccncc3)cc2)cc1 do in these assays?
DNMT1 block: -6; LMPTP inh: 0; STEP inh: 0; SUMO1 PPI mod: 4; Scp-1 inhibitor: -3; NadD block: 1
